Measurements taken from ChEMBL document CHEMBL1641558, “A novel series of potent and selective EP(4) receptor ligands: facile modulation of agonism and antagonism” (Bioorg Med Chem Lett, 2011).

Target: T1, Prostaglandin E2 receptor EP4 subtype (Homo sapiens, UniProt P35408)
Test: Antagonist activity at human prostanoid EP4 receptor expressed in HEK293 cells assessed as inhibition of PGE2-induced cAMP accumulation by scintillation proximity assay
Assay type: functional, cell-based
Conditions: not given
Summary of the method: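 HEK293 cells expressing EP4 receptors. Antagonism is read as inhibition of PGE2-evoked rise in intracellular cAMP, reported as IC50. Agonism is read as cAMP elevation in the same cells without PGE2, reported as EC50.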

T1 sequence (P35408 whole entry): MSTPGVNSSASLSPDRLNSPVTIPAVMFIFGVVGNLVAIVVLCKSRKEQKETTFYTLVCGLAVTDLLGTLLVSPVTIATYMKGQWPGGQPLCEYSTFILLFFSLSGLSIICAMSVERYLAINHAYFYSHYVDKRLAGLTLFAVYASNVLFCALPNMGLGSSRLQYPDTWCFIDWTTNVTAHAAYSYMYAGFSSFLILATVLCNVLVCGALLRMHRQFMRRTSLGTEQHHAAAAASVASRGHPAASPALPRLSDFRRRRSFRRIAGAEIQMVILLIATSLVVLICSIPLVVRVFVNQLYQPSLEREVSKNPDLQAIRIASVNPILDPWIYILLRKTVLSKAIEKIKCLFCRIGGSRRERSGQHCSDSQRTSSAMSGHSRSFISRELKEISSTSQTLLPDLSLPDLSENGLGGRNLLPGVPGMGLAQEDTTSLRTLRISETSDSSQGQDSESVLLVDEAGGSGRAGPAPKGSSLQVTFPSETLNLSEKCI

Structure (SMILES) | IC50 [nM]
C[C@H](NC(=O)c1cccc2c1N(Cc1ccc(Cl)cc1Br)CC2)c1ccc(C(=O)O)cc1 | 8.3
C[C@H](NC(=O)c1cccc2c1N(Cc1ccc(C(C)(C)C)cc1)CC2)c1ccc(C(=O)O)cc1 | 114
Cc1ccc(CN2CCc3cccc(C(=O)N[C@@H](C)c4ccc(C(=O)O)cc4)c32)cc1 | 5.8
C[C@H](NC(=O)c1cccc2c1N(Cc1cccc(C(F)(F)F)c1)CC2)c1ccc(C(=O)O)cc1 | > 10000

Compounds with a lower IC50, results first:

IC50 [nM] | Structure (SMILES)
3 | C[C@H](NC(=O)c1cc(C(F)(F)F)cc2c1N(Cc1ccc(C(F)(F)F)cc1)CC2)c1ccc(C(=O)O)cc1
3.5 | C[C@H](NC(=O)c1cccc2c1N(Cc1ccc(C(F)(F)F)cc1)CC2)c1ccc(-c2nnn[nH]2)cc1

System: not listed separately
Test: Bioavailability in rat at 20 mg/kg, po and 5 mg/kg, iv
Assay type: ADME, organism-based
Conditions: in vivo
Summary of the method: (§1)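 Rat pharmacokinetics with potassium salts, given 20 mg/kg orally in 0.5% methocel and 5 mg/kg intravenously in 60% PEG 200. Half-life, oral bioavailability and clearance derived from these dosings.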

bioavailability [%] | Structure (SMILES)
54 | C[C@H](NC(=O)c1cccc2c1N(Cc1ccc(C(F)(F)F)cc1)CC2)c1ccc(-c2nnn[nH]2)cc1

Species on record: Homo sapiens
Test: Selectivity ratio of Ki for human prostanoid EP2 receptor to Ki for human prostanoid EP4
Conditions: not given

Ratio Ki | Structure (SMILES)
153 | C[C@H](NC(=O)c1cc(C(F)(F)F)cc2c1N(Cc1ccc(C(F)(F)F)cc1)CC2)c1ccc(C(=O)O)cc1
> 1000 | C[C@H](NC(=O)c1cccc2c1N(Cc1ccc(Cl)cc1Br)CC2)c1ccc(C(=O)O)cc1
> 692 | C[C@H](NC(=O)c1cccc2c1N(Cc1ccc(C(C)(C)C)cc1)CC2)c1ccc(C(=O)O)cc1
> 1000 | Cc1ccc(CN2CCc3cccc(C(=O)N[C@@H](C)c4ccc(C(=O)O)cc4)c32)cc1
> 1000 | C[C@H](NC(=O)c1cccc2c1N(Cc1cccc(C(F)(F)F)c1)CC2)c1ccc(C(=O)O)cc1

Target: T1, Prostaglandin E2 receptor EP4 subtype
Test: Agonist activity at human prostanoid EP4 receptor expressed in HEK293 cells assessed as cAMP accumulation by scintillation proximity assay
Conditions: not given

EC50 [nM] | Structure (SMILES)
0.2 | C[C@H](NC(=O)c1cccc2c1N(Cc1cccc(C(F)(F)F)c1)CC2)c1ccc(C(=O)O)cc1

Species on record: Homo sapiens
Test: Selectivity ratio of Ki for human prostanoid EP3 receptor to Ki for human prostanoid EP4
Conditions: not given

Ratio Ki | Structure (SMILES)
> 1000 | C[C@H](NC(=O)c1cc(C(F)(F)F)cc2c1N(Cc1ccc(C(F)(F)F)cc1)CC2)c1ccc(C(=O)O)cc1
> 1000 | C[C@H](NC(=O)c1cccc2c1N(Cc1ccc(Cl)cc1Br)CC2)c1ccc(C(=O)O)cc1
> 1000 | C[C@H](NC(=O)c1cccc2c1N(Cc1ccc(C(C)(C)C)cc1)CC2)c1ccc(C(=O)O)cc1
> 1000 | Cc1ccc(CN2CCc3cccc(C(=O)N[C@@H](C)c4ccc(C(=O)O)cc4)c32)cc1
> 1000 | C[C@H](NC(=O)c1cccc2c1N(Cc1cccc(C(F)(F)F)c1)CC2)c1ccc(C(=O)O)cc1

Target: T1, Prostaglandin E2 receptor EP4 subtype
Test: Displacement of [3H]PGE2 from human prostanoid EP4 receptor expressed in HEK293-EBNA cells after 60 mins by scintillation counting
Assay type: cell-based
Conditions: not given

Structure (SMILES) | Ki [nM]
C[C@H](NC(=O)c1cccc2c1N(Cc1ccc(Cl)cc1Br)CC2)c1ccc(C(=O)O)cc1 | 2.3
C[C@H](NC(=O)c1cccc2c1N(Cc1ccc(C(C)(C)C)cc1)CC2)c1ccc(C(=O)O)cc1 | 14
Cc1ccc(CN2CCc3cccc(C(=O)N[C@@H](C)c4ccc(C(=O)O)cc4)c32)cc1 | 0.78
C[C@H](NC(=O)c1cccc2c1N(Cc1cccc(C(F)(F)F)c1)CC2)c1ccc(C(=O)O)cc1 | 0.4

Next, values leading:

Ki [nM] | Structure (SMILES)
0.66 | C[C@H](NC(=O)c1cc(C(F)(F)F)cc2c1N(Cc1ccc(C(F)(F)F)cc1)CC2)c1ccc(C(=O)O)cc1
1 | C[C@H](NC(=O)c1cccc2c1N(Cc1ccc(C(F)(F)F)cc1)CC2)c1ccc(-c2nnn[nH]2)cc1

Species on record: Homo sapiens
Test: Selectivity ratio of Ki for human prostanoid EP1 receptor to Ki for human prostanoid EP4
Conditions: not given

Ratio Ki | Structure (SMILES)
> 1000 | C[C@H](NC(=O)c1cc(C(F)(F)F)cc2c1N(Cc1ccc(C(F)(F)F)cc1)CC2)c1ccc(C(=O)O)cc1
> 1000 | C[C@H](NC(=O)c1cccc2c1N(Cc1ccc(Cl)cc1Br)CC2)c1ccc(C(=O)O)cc1
> 1000 | C[C@H](NC(=O)c1cccc2c1N(Cc1ccc(C(C)(C)C)cc1)CC2)c1ccc(C(=O)O)cc1
> 1000 | Cc1ccc(CN2CCc3cccc(C(=O)N[C@@H](C)c4ccc(C(=O)O)cc4)c32)cc1
> 1000 | C[C@H](NC(=O)c1cccc2c1N(Cc1cccc(C(F)(F)F)c1)CC2)c1ccc(C(=O)O)cc1

Species on record: Homo sapiens
Test: Selectivity ratio of Ki for human prostanoid FP receptor to Ki for human prostanoid EP4
Conditions: not given

Ratio Ki | Structure (SMILES)
> 1000 | C[C@H](NC(=O)c1cc(C(F)(F)F)cc2c1N(Cc1ccc(C(F)(F)F)cc1)CC2)c1ccc(C(=O)O)cc1
> 1000 | C[C@H](NC(=O)c1cccc2c1N(Cc1ccc(Cl)cc1Br)CC2)c1ccc(C(=O)O)cc1
> 1000 | C[C@H](NC(=O)c1cccc2c1N(Cc1ccc(C(C)(C)C)cc1)CC2)c1ccc(C(=O)O)cc1
> 1000 | Cc1ccc(CN2CCc3cccc(C(=O)N[C@@H](C)c4ccc(C(=O)O)cc4)c32)cc1
> 1000 | C[C@H](NC(=O)c1cccc2c1N(Cc1cccc(C(F)(F)F)c1)CC2)c1ccc(C(=O)O)cc1

System: not listed separately
Test: Clearance in rat at 20 mg/kg, po and 5 mg/kg, iv
Assay type: ADME, organism-based
Conditions: in vivo
Summary of the method: as §1

clearance [mL/min/kg] | Structure (SMILES)
28 | C[C@H](NC(=O)c1cccc2c1N(Cc1ccc(C(F)(F)F)cc1)CC2)c1ccc(-c2nnn[nH]2)cc1

Species on record: Homo sapiens
Test: Selectivity ratio of Ki for human prostanoid TP receptor to Ki for human prostanoid EP4
Conditions: not given

Ratio Ki | Structure (SMILES)
> 1000 | C[C@H](NC(=O)c1cc(C(F)(F)F)cc2c1N(Cc1ccc(C(F)(F)F)cc1)CC2)c1ccc(C(=O)O)cc1
> 1000 | C[C@H](NC(=O)c1cccc2c1N(Cc1ccc(Cl)cc1Br)CC2)c1ccc(C(=O)O)cc1
> 1000 | C[C@H](NC(=O)c1cccc2c1N(Cc1ccc(C(C)(C)C)cc1)CC2)c1ccc(C(=O)O)cc1
> 1000 | Cc1ccc(CN2CCc3cccc(C(=O)N[C@@H](C)c4ccc(C(=O)O)cc4)c32)cc1
> 1000 | C[C@H](NC(=O)c1cccc2c1N(Cc1cccc(C(F)(F)F)c1)CC2)c1ccc(C(=O)O)cc1

Species on record: Homo sapiens
Test: Selectivity ratio of Ki for human prostanoid DP receptor to Ki for human prostanoid EP4
Conditions: not given

Ratio Ki | Structure (SMILES)
504 | C[C@H](NC(=O)c1cc(C(F)(F)F)cc2c1N(Cc1ccc(C(F)(F)F)cc1)CC2)c1ccc(C(=O)O)cc1
114 | C[C@H](NC(=O)c1cccc2c1N(Cc1ccc(Cl)cc1Br)CC2)c1ccc(C(=O)O)cc1
> 281 | C[C@H](NC(=O)c1cccc2c1N(Cc1ccc(C(C)(C)C)cc1)CC2)c1ccc(C(=O)O)cc1
> 1000 | Cc1ccc(CN2CCc3cccc(C(=O)N[C@@H](C)c4ccc(C(=O)O)cc4)c32)cc1
> 1000 | C[C@H](NC(=O)c1cccc2c1N(Cc1cccc(C(F)(F)F)c1)CC2)c1ccc(C(=O)O)cc1

System: not listed separately
Test: Half life in rat at 20 mg/kg, po and 5 mg/kg, iv
Assay type: ADME, organism-based
Conditions: in vivo
Summary of the method: as §1

half-life [h] | Structure (SMILES)
2.6 | C[C@H](NC(=O)c1cccc2c1N(Cc1ccc(C(F)(F)F)cc1)CC2)c1ccc(-c2nnn[nH]2)cc1

Species on record: Homo sapiens
Test: Selectivity ratio of Ki for human prostanoid IP receptor to Ki for human prostanoid EP4
Conditions: not given

Ratio Ki | Structure (SMILES)
> 1000 | C[C@H](NC(=O)c1cc(C(F)(F)F)cc2c1N(Cc1ccc(C(F)(F)F)cc1)CC2)c1ccc(C(=O)O)cc1
> 1000 | C[C@H](NC(=O)c1cccc2c1N(Cc1ccc(Cl)cc1Br)CC2)c1ccc(C(=O)O)cc1
> 1000 | C[C@H](NC(=O)c1cccc2c1N(Cc1ccc(C(C)(C)C)cc1)CC2)c1ccc(C(=O)O)cc1
> 1000 | Cc1ccc(CN2CCc3cccc(C(=O)N[C@@H](C)c4ccc(C(=O)O)cc4)c32)cc1
> 1000 | C[C@H](NC(=O)c1cccc2c1N(Cc1cccc(C(F)(F)F)c1)CC2)c1ccc(C(=O)O)cc1
